Results from different studies.
Lines come from different studies, so protocols differ. ≈ marks a conversion by molar mass, not a printed value.
Organism: Nakaseomyces glabratus

SMILES	effect on	technique	strain	time	quantity	result
OC(Cn1cncn1)(Cn1cncn1)c1ccc(F)cc1F	microbial killing	–	ATCC1182	–	MFC	> 64 µg/mL
C#CCCCCCCCCC=CCC(O)CC(O)CO (centres unmarked)	microbial growth	broth dilution	ATCC90030	–	IC50	> 8 µg/mL
CCCCCOc1c(OC)cc(NC(C)CCCNC(=O)C(N)CCCNC(=N)N)c2nc(C(C)(C)C)ccc12 (centres unmarked)	microbial killing	–	ATCC90030	–	MFC	20 µg/mL (≈ 35.9 µM)
CCOC(=O)c1nc2ccccc2c(=O)n1Cc1cn(-c2ccccc2C)nn1	microbial growth	broth dilution	ATCC90030	24 h	IC50	351 µg/mL
CCCCCCCOc1c(OC)cc(NC(C)CCCN)c2nc(C(C)(C)C)cc(C)c12 (centres unmarked)	microbial growth	–	ATCC90030	–	IC50	4.3 µg/mL
COc1ccccc1-n1cc(Cn2c(C(=O)O)nc3ccccc3c2=O)nn1	microbial growth	broth dilution	ATCC90030	24 h	IC50	29.4 µg/mL
CCCCCCCCCN1CCN(CC(O)(Cn2cncn2)c2ccc(F)cc2F)CC1 (centres unmarked)	microbial growth	broth dilution	ATCC2001	48 h	MIC	3.9 µg/mL (≈ 8.67 µM)
O=C(O)c1nc2ccccc2c(=O)n1Cc1cn(-c2ccc(Cl)cc2)nn1	microbial growth	broth dilution	ATCC90030	24 h	IC50	517 µg/mL
CCCCCCOc1c(OC)cc(NC(C)CCCN)c2nc(C(C)(C)C)ccc12 (centres unmarked)	microbial growth	–	ATCC90030	–	IC50	11.5 µg/mL
CCCCCCCCCCCCCN1CCNCC1	microbial growth	broth dilution	ATCC2001	48 h	MIC	0.48 µg/mL (≈ 1.79 µM)
C[C@@H]1[C@H](O)[C@@H](C)/C=C/C=C/C=C/C=C/C=C/C=C/C=C/[C@H](O[C@@H]2O[C@H](C)[C@@H](O)[C@H](N)[C@@H]2O)C[C@@H]2O[C@](O)(C[C@@H](O)C[C@@H](O)[C@H](O)CC[C@@H](O)C[C@@H](O)CC(=O)O[C@H]1C)C[C@H](O)[C@H]2C(=O)O	microbial growth	–	ATCC90030	–	IC50	390 nM
CCCCCCCCOc1c(OC)cc(NC(C)CCCNC(=O)C2CCCN2)c2nc(C(C)(C)C)ccc12 (centres unmarked)	microbial growth	–	ATCC90030	–	IC50	11 µg/mL
CCOC(=O)c1nc2ccccc2c(=O)n1Cc1cn(-c2ccc(OC)cc2)nn1	microbial growth	broth dilution	ATCC90030	24 h	IC50	118 µg/mL
CCCCCCCCCCCCCN1CCN(CC(O)(Cn2cncn2)c2ccc(F)cc2F)CC1 (centres unmarked)	microbial growth	broth dilution	ATCC2001	48 h	MIC	0.975 µg/mL (≈ 1.93 µM)
C[C@@H]1[C@H](O)[C@@H](C)/C=C/C=C/C=C/C=C/C=C/C=C/C=C/[C@H](O[C@@H]2O[C@H](C)[C@@H](O)[C@H](N)[C@@H]2O)C[C@@H]2O[C@](O)(C[C@@H](O)C[C@@H](O)[C@H](O)CC[C@@H](O)C[C@@H](O)CC(=O)O[C@H]1C)C[C@H](O)[C@H]2C(=O)O	microbial killing	–	ATCC90030	–	MFC	1.25 µg/mL (≈ 1.35 µM)
CCCCCCCCCN1CCNCC1	microbial growth	broth dilution	ATCC2001	48 h	MIC	31.3 µg/mL (≈ 147 µM)
CCCCCCOc1c(OC)cc(NC(C)CCCNC(=O)C(N)Cc2cnc[nH]2)c2nc(C(C)(C)C)ccc12 (centres unmarked)	microbial growth	–	ATCC90030	–	IC50	19.2 µg/mL
OC(Cn1cncn1)(Cn1cncn1)c1ccc(F)cc1F	microbial growth	broth dilution	MY1381	–	MIC50	4 µg/mL (≈ 13.1 µM)
OC(Cn1cncn1)(Cn1cncn1)c1ccc(F)cc1F	microbial growth	broth dilution	ATCC90030	24 h	IC50	7.8 µg/mL
CCCCCCCCCCN1CCN(CC(O)(Cn2cncn2)c2ccc(F)cc2F)CC1 (centres unmarked)	microbial growth	broth dilution	ATCC2001	48 h	MIC	> 31.3 µg/mL
CCCCOc1c(OC)cc(NC(C)CCCN)c2nc(C(C)(C)C)cc(C)c12 (centres unmarked)	microbial killing	–	ATCC90030	–	MFC	> 20 µg/mL
CCCCCCCCCCCN1CCNCC1	microbial growth	broth dilution	ATCC2001	48 h	MIC	7.8 µg/mL (≈ 32.4 µM)
CCOC(=O)c1nc2ccccc2c(=O)n1Cc1cn(-c2ccc(F)cc2)nn1	microbial growth	broth dilution	ATCC90030	24 h	IC50	292 µg/mL
CCCCCCCCN1CCNCC1	microbial growth	broth dilution	ATCC2001	48 h	MIC	> 31.3 µg/mL
CCOC(=O)c1nc2ccccc2c(=O)n1Cc1cn(-c2ccc(Cl)cc2)nn1	microbial growth	broth dilution	ATCC90030	24 h	IC50	195 µg/mL
CCCCCCCCCCCCCCN1CCOCC1	microbial growth	broth dilution	ATCC2001	48 h	MIC	> 31.3 µg/mL
CCOC(=O)c1nc2ccccc2c(=O)n1Cc1cn(-c2cccc(OC)c2)nn1	microbial growth	broth dilution	ATCC90030	24 h	IC50	417 µg/mL
CCCCCOc1c(OC)cc(NC(C)CCCNC(=O)C(N)Cc2ccccc2)c2nc(C(C)(C)C)ccc12 (centres unmarked)	microbial growth	–	ATCC90030	–	IC50	10.9 µg/mL
COc1ccc(-c2cc(OC)cc(C(C)C#Cc3c(C)nc(N)nc3N)c2)cc1 (centres unmarked)	microbial growth	resazurin	–	–	MIC	3.1 µg/mL (≈ 7.98 µM)
